Assay results from ChEMBL document CHEMBL1123507, “Antipicornavirus activity of substituted phenoxybenzenes and phenoxypyridines” (J Med Chem, 1986).
Values after ≈ are worked out from the molar mass of the structure shown.

Tests used:
Enterovirus [1] = assay: Lowest concentration to reduce viral effect by 50% or more against Rhinovirus (RV)-1A; type: functional
Summary of the method: (§1)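 HeLa monolayers were seeded at (1.0-1.3) × 10^5 cells/well, grown 24 h at 36 °C in 5% CO2 to 60–75% cover, then refed with maintenance medium (1-2% heat-inactivated FCS) containing two-fold serial compound dilutions made from a 200 μg/mL stock in Me2SO/medium, with final Me2SO ≤0.1%. Cells were challenged with 10-100 TCID50 virus, and CPE was read microscopically at 48 and 72 h. MIC50 was the lowest concentration giving ≥50% CPE reduction versus virus control. Cytotoxicity was the lowest concentration causing cell death, a growth change or a morphology change in uninfected cultures.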

Enterovirus [2] = assay: Lowest concentration to reduce viral effect by 50% or more against Rhinovirus (RV)-2; type: functional; summary of the method: as §1
Coxsackievirus [3] = assay: Lowest concentration to reduce viral effect by 50% or more against coxsackie virus A21; type: functional; summary of the method: as §1
HeLa = assay: Cytotoxicity concentration in HeLa cells; type: cell-based; details: human; summary of the method: as §1
Coxsackievirus [4] = assay: Ratio of the MIC50 of 6-(4-Nitro-phenoxy)-nicotinonitrile compared to compound obtained in the same test for coxsackie A21; type: functional
Summary of the method: (§2)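 Relative activity was calculated as the MIC50 of the positive control 5-cyano-2-(4-nitrophenoxy)pyridine divided by the MIC50 of the test compound. Both were measured in parallel in the same HeLa CPE test (48/72 h microscopic reading) against RV-1A, RV-2 or coxsackievirus A21.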

Enterovirus [5] = assay: Ratio of the MIC50 of 6-(4-Nitro-phenoxy)-nicotinonitrile compared to compound obtained in the same test for Rhinovirus (RV)-2; type: functional; summary of the method: as §2
Enterovirus [6] = assay: Ratio of the MIC50 of 6-(4-Nitro-phenoxy)-nicotinonitrile compared to compound obtained in the same test for Rhinovirus (RV)-1A; type: functional; summary of the method: as §2

| Structure (SMILES) | MIC50 (Enterovirus [1]) [µM] | MIC50 (Enterovirus [2]) [µM] | MIC50 (Coxsackievirus [3]) [µM] | Toxicity (HeLa) [µM] | Relative activity (Coxsackievirus [4]) | Relative activity (Enterovirus [5]) | Relative activity (Enterovirus [6]) |
| --- | --- | --- | --- | --- | --- | --- | --- |
| CS(=O)(=O)c1ccc(Oc2cccc(Cl)c2)cc1 | – | 22.1 (≈ 6.25 µg/mL) | 22.1 (≈ 6.25 µg/mL) | 88 | 0.59 | 1.2 | – |
| N#Cc1cc([N+](=O)[O-])ccc1Oc1ccc(C(=O)c2ccccc2)cc1 | > 291 | > 291 | 36.3 (≈ 12.5 µg/mL) | > 291 | 1.4 | – | – |
| N#Cc1ccccc1Oc1ccc(Cl)c(Cl)c1 | > 379 | > 379 | 23.7 (≈ 6.26 µg/mL) | 379 | 1.1 | – | – |
| COc1ccccc1Oc1ccc([N+](=O)[O-])cc1C#N | 9.2 (≈ 2.49 µg/mL) | 9.2 (≈ 2.49 µg/mL) | 18.5 (≈ 5 µg/mL) | 18.5 | – | – | – |
| O=S(=O)(c1ccc(Oc2ccc(Cl)c(Cl)c2)cc1)C(F)(F)F | 33.7 (≈ 12.5 µg/mL) | 16.8 (≈ 6.24 µg/mL) | – | > 135 | – | 1.5 | 0.39 |
| CS(=O)(=O)c1ccc(Oc2ccc(Cl)c(Cl)c2)c(N)c1 | 15 (≈ 4.98 µg/mL) | 18.7 (≈ 6.21 µg/mL) | 18.7 (≈ 6.21 µg/mL) | 19 | – | – | – |
| CC(=O)c1ccc(Oc2ccc(C#N)cn2)cc1 | 210 (≈ 50 µg/mL) | – | 53 (≈ 12.6 µg/mL) | 420 | 0.02 | – | – |
| CC(=O)c1ccc(Oc2ccc(Cl)c(Cl)c2)cc1 | 2.2 (≈ 0.619 µg/mL) | 2.2 (≈ 0.619 µg/mL) | – | 49 | – | 11.8 | 11.8 |
| C[S+]([O-])c1ccc(Oc2ccc(Cl)c(Cl)c2)nc1 (stereo not given) | 2 (≈ 0.604 µg/mL) | 4 (≈ 1.21 µg/mL) | 83 (≈ 25.1 µg/mL) | 83 | – | 3.3 | 6.5 |
| N#Cc1ccc(Oc2ccc(F)cc2)nc1 | 34 (≈ 7.28 µg/mL) | – | 69 (≈ 14.8 µg/mL) | 250 | 1.7 | – | 3.3 |
| CS(=O)(=O)c1ccc(Oc2ccc(Cl)c(Cl)c2)c(C#N)c1 | > 292 | 18.3 (≈ 6.26 µg/mL) | > 292 | 292 | – | 2.8 | – |
| O=S(=O)(O)c1ccc(Oc2ccc(Cl)c(Cl)c2)nc1 | 20 (≈ 6.4 µg/mL) | > 312 | 312 (≈ 99.9 µg/mL) | 312 | – | – | 1.3 |
| CS(=O)(=O)c1cccnc1Oc1ccc(Cl)c(Cl)c1 | 79 (≈ 25.1 µg/mL) | 157 (≈ 50 µg/mL) | 157 (≈ 50 µg/mL) | 157 | – | – | – |
| N#Cc1cc([N+](=O)[O-])ccc1Oc1ccccc1C(F)(F)F | > 324 | 3.9 (≈ 1.2 µg/mL) | 32 (≈ 9.86 µg/mL) | 32 | – | 3.3 | – |
| N#Cc1ccc(Oc2ccccc2)nc1 | 64 (≈ 12.6 µg/mL) | – | 64 (≈ 12.6 µg/mL) | 676 | 0.81 | – | 0.4 |
| Cc1cc(Oc2ccc(Cl)c(Cl)c2)ccc1S(C)(=O)=O | 15.7 (≈ 5.2 µg/mL) | – | > 151 | > 151 | – | 1.4 | 1.7 |
| N#Cc1cccc(Oc2ccc(Cl)c(Cl)c2)n1 | 94 (≈ 24.9 µg/mL) | > 378 | 23.5 (≈ 6.23 µg/mL) | 378 | 0.91 | – | 0.28 |
| O=[N+]([O-])c1ccc(Oc2ccc(Cl)c(Cl)c2)c([N+](=O)[O-])c1 | > 304 | > 304 | 19 (≈ 6.25 µg/mL) | 19 | – | – | – |
| CC(=O)c1ccc(Oc2ccc(S(C)(=O)=O)cc2)cc1 | 86.2 (≈ 25 µg/mL) | 8.6 (≈ 2.5 µg/mL) | 17.2 (≈ 4.99 µg/mL) | 172 | 0.769 | 3 | – |
| Nc1ccc(Oc2ccc(Cl)c(Cl)c2)nc1 | 5 (≈ 1.28 µg/mL) | – | 98 (≈ 25 µg/mL) | 88 | – | – | 4.1 |
| CS(=O)(=O)c1ccc(Oc2ccc(Cl)c(Cl)c2)c([N+](=O)[O-])c1 | > 267 | 16.7 (≈ 6.05 µg/mL) | > 267 | > 267 | – | 3.1 | – |
| CS(=O)(=O)c1ccc(Oc2ccc(O)cc2)cc1 | 94.7 (≈ 25 µg/mL) | 94.7 (≈ 25 µg/mL) | > 189 | 95 | – | – | – |

The remaining compounds from weak to strong by MIC50 (Coxsackievirus [3]), led by results:

| MIC50 (Enterovirus [1]) [µM] | MIC50 (Enterovirus [2]) [µM] | MIC50 (Coxsackievirus [3]) [µM] | Structure (SMILES) | Toxicity (HeLa) [µM] | Relative activity (Coxsackievirus [4]) | Relative activity (Enterovirus [5]) | Relative activity (Enterovirus [6]) |
| --- | --- | --- | --- | --- | --- | --- | --- |
| – | 16.2 (≈ 5.01 µg/mL) | 16.2 (≈ 5.01 µg/mL) | N#Cc1cc(Oc2ccc(Cl)c(Cl)c2)ccc1[N+](=O)[O-] | 162 | 1.2 | 1.2 | – |
| – | 45.8 (≈ 12.5 µg/mL) | 11.4 (≈ 3.12 µg/mL) | CS(=O)(=O)c1ccc(Oc2ccc(C#N)cc2)cc1 | 183 | 2.3 | 0.56 | – |
| 88 (≈ 24.9 µg/mL) | 44.2 (≈ 12.5 µg/mL) | 11 (≈ 3.11 µg/mL) | CS(=O)(=O)c1ccc(Oc2ccccc2Cl)cc1 | 88 | 1.2 | – | – |
| > 173 | 10.7 (≈ 3.09 µg/mL) | 10.7 (≈ 3.09 µg/mL) | N#Cc1ccc(Oc2ccc(Cl)c(Cl)c2)c(C#N)c1 | > 173 | 3.1 | 2.4 | – |
| > 167 | 20.7 (≈ 6.22 µg/mL) | 10.3 (≈ 3.09 µg/mL) | COc1ccc(Oc2ccc([N+](=O)[O-])cc2C#N)cc1OC | > 167 | 1.3 | 0.63 | – |
| 22.8 (≈ 6.24 µg/mL) | 45.6 (≈ 12.5 µg/mL) | 9.1 (≈ 2.49 µg/mL) | Clc1ccc(Oc2ccc(Cl)c(Cl)c2)cc1 | 91 | 1.4 | – | 2.3 |
| 79 (≈ 25.1 µg/mL) | 79 (≈ 25.1 µg/mL) | 5 (≈ 1.59 µg/mL) | CS(=O)(=O)c1ccnc(Oc2ccc(Cl)c(Cl)c2)c1 | 157 | 10.4 | – | – |
| 4.5 (≈ 1.26 µg/mL) | 9 (≈ 2.51 µg/mL) | 2.2 (≈ 0.614 µg/mL) | N#Cc1cc(N)ccc1Oc1ccc(Cl)c(Cl)c1 | 9 | 11.8 | – | – |
| > 314 | 39.3 (≈ 12.5 µg/mL) | 2 (≈ 0.637 µg/mL) | CS(=O)(=O)c1ccc(Oc2ccc([N+](=O)[O-])cc2C#N)cc1 | > 314 | 2.6 | 1.3 | – |
| 1.6 (≈ 0.607 µg/mL) | 1.6 (≈ 0.607 µg/mL) | 1.6 (≈ 0.607 µg/mL) | O=S(=O)(c1ccccc1)c1ccc(Oc2ccc(Cl)c(Cl)c2)cc1 | 3.3 | – | – | – |
| > 334 | > 334 | 1 (≈ 0.299 µg/mL) | N#Cc1cc(Cl)ccc1Oc1ccc(Cl)c(Cl)c1 | > 334 | 5.2 | – | – |
| > 284 | 142 (≈ 50 µg/mL) | 0.88 (≈ 0.31 µg/mL) | CS(=O)(=O)c1ccc(Oc2ccc(C(=O)c3ccccc3)cc2)cc1 | > 284 | 5.9 | – | – |
| > 350 | 21.8 (≈ 6.24 µg/mL) | 0.87 (≈ 0.249 µg/mL) | CSc1ccc(Oc2ccc([N+](=O)[O-])cc2C#N)cc1 | 350 | 6 | 2.4 | – |
